Assay [1] can be described thus: hit retest on RPL19A-GFP reporter strain – cell-based, S. cerevisiae, flow cytometry, cherry picks, mother/daughter gates, confirmation (AID 2270;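 active means GFP response below 50% of the DMSO control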). As to conditions: 3 h, at 10 µM, stronger effect = lower value, 100 = same GFP as DMSO wells. (In general: A flow cytometer gives signals particle by particle.)
A short description of assay [2]: yeast TOR pathway reporter LAP4-GFP change – cell-based, cherry picks, flow cytometry, mother/daughter gates, confirmation (AID 2271;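 active means GFP response above 150% of the DMSO control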;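 further: ratio of sample to DMSO plate mean so 100% equals DMSO level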). The following applies: S. cerevisiae LAP4-GFP strain, 3 h, at 10 µM, stronger effect = higher value, 100 means same as DMSO control. The gist of the method: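 System: Alexa 633-stained baker's yeast GFP-fusion strain; quantity: 0.2 OD600 cells; timing: compound exposure 3 h at 30 °C, end-over-end rotation; detection: HT flow cytometry, GFP fluorescence channel; measure: per-gate (all, mother, daughter) GFP response vs DMSO; control set: DMSO-only negative wells, rapamycin 400 ng/mL positive wells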

The nature of assay [3]: TOR pathway reporter MEP2-GFP, retest of hits – S. cerevisiae, flow cytometry GFP, cherry picks, confirmation (AID 2272;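 active means GFP response above 150% of the DMSO control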;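 further: ratio of well signal to plate DMSO mean so 100% equals DMSO level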). The following applies: S. cerevisiae MEP2-GFP strain, 3 h, at 10 µM, stronger effect = higher value.
Assay [4] can be described thus: yeast AGP1-GFP fluorescence change, single-dose – cell-based, flow cytometry, S. cerevisiae, cherry picks, confirmation (AID 2273).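 Further: median GFP channel fluorescence over the whole cell population gate.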 The following applies: S. cerevisiae AGP1-GFP strain, 3 h, at 10 µM.
Assay [5] in a line: TOR pathway CIT2 reporter hit retest – S. cerevisiae, GFP fusion, cherry picks, mother/daughter gates, confirmation (AID 2274). The following applies: S. cerevisiae CIT2-GFP strain, flow cytometry, 3 h, at 10 µM, stronger effect = higher value.
The mark [6] stands for this setting: measured here: daughter cell gate.
The mark [7] stands for this setting: measured here: mother cell gate.
Where [8] appears, read: measured here: daughter cell gate response.
The mark [9] stands for this setting: measured here: mother cell gate response.

SMILES strings stand for the structures. Active and inactive are the calls of the source.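 How the source made its calls, unless noted: active means GFP response above 150% of the DMSO level; inconclusive means fewer than 70 events counted for a yeast strain; inactive means the rest.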

As to `O=c1/c(=C/c2cccc3ccccc23)sc2ncnn12`, the GFP response vs DMSO in assay [1] was 112% (inactive); in assay [1] (setting [6]), 113%; in assay [1] (setting [7]) it was 107%; in assay [3], 116% (inactive). For the same compound, the GFP response relative to DMSO in assay [2] is 185% (active); in assay [2] (setting [8]), 177%; in assay [2] (setting [9]), 180%. The GFP response, % of DMSO in assay [4] was 91.2% (inactive); in assay [5], 112% (inactive); in assay [5] (setting [6]) it was 122%; in assay [5] (setting [7]) it was 100%.
For the compound `CCCc1ccc(C(=O)N2CCN(c3ccccc3OCC)CC2)cc1`, the GFP response vs DMSO in assay [1] is 99.1% (inactive); in assay [1] (setting [6]), 98.8%; in assay [1] (setting [7]), 99.2%; in assay [3] it was 97.5% (inactive). Further, the GFP response relative to DMSO in assay [2] is 95.3% (inactive); in assay [2] (setting [8]), 93.6%; in assay [2] (setting [9]) it was 93.6%. Moreover, the GFP response, % of DMSO in assay [4] was 96.9% (inactive); in assay [5], 96.4% (inactive); in assay [5] (setting [6]) it was 96.4%; in assay [5] (setting [7]) it was 94.5%.
On to `CC(=O)S[C@@H]1CC2=CC(=O)CC[C@]2(C)[C@H]2CC[C@@]3(C)[C@@H](CC[C@@]34CCC(=O)O4)[C@H]12`, for which the GFP response vs DMSO is 101% (inactive) in assay [1], 99.2% in assay [1] (setting [6]), 100% in assay [1] (setting [7]) and 100% (inactive) in assay [3]. The GFP response relative to DMSO in assay [2] is 97.4% (inactive); in assay [2] (setting [8]), 97.2%; in assay [2] (setting [9]) it was 98.3%. Also, the GFP response, % of DMSO is 95.9% (inactive) in assay [4], 99.1% (inactive) in assay [5], 96.5% in assay [5] (setting [6]) and 98.7% in assay [5] (setting [7]).
For `COc1cc(C(O)P(=O)(OCC(C)C)OCC(C)C)cc(OC)c1OC` (centres undefined), the GFP response vs DMSO was 99.5% (inactive) in assay [1], 99.8% in assay [1] (setting [6]), 99.7% in assay [1] (setting [7]) and 104% (inactive) in assay [3]. The GFP response relative to DMSO in assay [2] is 100% (inactive); in assay [2] (setting [8]) it was 102%; in assay [2] (setting [9]), 98.5%. The GFP response, % of DMSO in assay [4] was 100% (inactive); in assay [5], 101% (inactive); in assay [5] (setting [6]), 100%; in assay [5] (setting [7]), 99.1%.
With `O=C(Nc1ccccc1C(F)(F)F)c1cc(-c2ccc(O)cc2)on1`, the GFP response vs DMSO is 98.8% (inactive) in assay [1], 97% in assay [1] (setting [6]), 99.2% in assay [1] (setting [7]) and 102% (inactive) in assay [3]. Also, the GFP response relative to DMSO in assay [2] was 108% (inactive); in assay [2] (setting [8]), 102%; in assay [2] (setting [9]), 108%. The GFP response, % of DMSO in assay [4] is 94% (inactive); in assay [5] it was 101% (inactive); in assay [5] (setting [6]) it was 98.3%; in assay [5] (setting [7]), 98%.
With `CSc1ccc(/C=C/C(=O)c2ccc(NC(C)=O)cc2)cc1`, the GFP response vs DMSO is 111% (inactive) in assay [1], 93.2% in assay [1] (setting [6]), 94.5% in assay [1] (setting [7]) and 101% (inactive) in assay [3]. The GFP response relative to DMSO is 111% (inactive) in assay [2], 104% in assay [2] (setting [8]) and 113% in assay [2] (setting [9]). Also, the GFP response, % of DMSO in assay [4] is 97.5% (inactive); in assay [5] it was 91.5% (inactive); in assay [5] (setting [6]), 90.2%; in assay [5] (setting [7]), 82.1%.
Turning to `O=C(N/N=C/c1c(Cl)cccc1Cl)c1ccc(F)cc1`, the GFP response vs DMSO in assay [1] is 95% (inactive); in assay [1] (setting [6]), 96.1%; in assay [1] (setting [7]), 95.7%; in assay [3], 96.8% (inactive). Besides, the GFP response relative to DMSO in assay [2] is 105% (inactive); in assay [2] (setting [8]), 102%; in assay [2] (setting [9]), 105%. Moreover, the GFP response, % of DMSO in assay [4] is 97.1% (inactive); in assay [5], 103% (inactive); in assay [5] (setting [6]), 103%; in assay [5] (setting [7]), 102%.
In the case of `Cc1ccc(-c2nnc(NC(=O)c3ccc([N+](=O)[O-])o3)o2)c(C)c1`, the GFP response vs DMSO in assay [1] was 101% (inactive); in assay [1] (setting [6]), 99.3%; in assay [1] (setting [7]), 99.8%; in assay [3] it was 108% (inactive). Besides, the GFP response relative to DMSO in assay [2] is 161% (active); in assay [2] (setting [8]), 133%; in assay [2] (setting [9]) it was 160%. In addition, the GFP response, % of DMSO in assay [4] is 92.3% (inactive); in assay [5], 95.8% (inactive); in assay [5] (setting [6]), 99.3%; in assay [5] (setting [7]), 91.5%.
In the case of `COc1cccc2c1Oc1ncccc1N(C(=O)CCC(=O)NCc1cccc(C)c1)C2`, the GFP response vs DMSO in assay [1] was 98.4% (inactive); in assay [1] (setting [6]), 98.6%; in assay [1] (setting [7]), 99.2%; in assay [3] it was 100% (inactive). Also, the GFP response relative to DMSO in assay [2] was 97.9% (inactive); in assay [2] (setting [8]) it was 97.6%; in assay [2] (setting [9]), 98.3%. Also, the GFP response, % of DMSO in assay [4] was 97.6% (inactive); in assay [5], 105% (inactive); in assay [5] (setting [6]), 106%; in assay [5] (setting [7]), 104%.
`O=c1[nH]c(CCl)nc2cc(-c3ccc(Cl)cc3)sc12`: the GFP response vs DMSO was 95.8% (inactive) in assay [1], 94.4% in assay [1] (setting [6]), 98.5% in assay [1] (setting [7]) and 107% (inactive) in assay [3]. Further, the GFP response relative to DMSO in assay [2] was 101% (inactive); in assay [2] (setting [8]), 99.1%; in assay [2] (setting [9]), 100%. In addition, the GFP response, % of DMSO was 96.5% (inactive) in assay [4], 93% (inactive) in assay [5], 92% in assay [5] (setting [6]) and 78.5% in assay [5] (setting [7]).
`CCn1cc([N+](=O)[O-])c(C(=O)Nc2nc(-c3ccc(C)c(C)c3)c(C)s2)n1`: the GFP response vs DMSO was 98.8% (inactive) in assay [1], 98.6% in assay [1] (setting [6]), 99.2% in assay [1] (setting [7]) and 100% (inactive) in assay [3]. For the same compound, the results for the GFP response relative to DMSO in assay [2], in assay [2] (setting [8]) and in assay [2] (setting [9]) were 95.4% (inactive), 97.6% and 94%, respectively. The GFP response, % of DMSO in assay [4] was 101% (inactive); in assay [5] it was 99.7% (inactive); in assay [5] (setting [6]) it was 99.1%; in assay [5] (setting [7]), 97.3%.
Turning to `COc1ccc(OC(=O)c2cc(S(=O)(=O)N3CCCC3)ccc2Cl)cc1`, the GFP response vs DMSO is 97.6% (inactive) in assay [1], 96.9% in assay [1] (setting [6]), 97.2% in assay [1] (setting [7]) and 98.3% (inactive) in assay [3]. The GFP response relative to DMSO in assay [2] is 97.9% (inactive); in assay [2] (setting [8]), 99.2%; in assay [2] (setting [9]), 97.2%. In addition, the GFP response, % of DMSO in assay [4] is 94.3% (inactive); in assay [5] it was 101% (inactive); in assay [5] (setting [6]), 103%; in assay [5] (setting [7]), 101%.
As for `CCCOc1ccc(C(=O)NNC(=S)NC(=O)c2ccccc2)cc1`, the GFP response vs DMSO in assay [1] is 114% (inactive); in assay [1] (setting [6]) it was 111%; in assay [1] (setting [7]), 113%; in assay [3] it was 128% (inactive). For the same compound, the GFP response relative to DMSO in assay [2] was 149% (inactive); in assay [2] (setting [8]), 136%; in assay [2] (setting [9]), 150%. In addition, the GFP response, % of DMSO in assay [4] was 98.3% (inactive); in assay [5] it was 114% (inactive); in assay [5] (setting [6]), 116%; in assay [5] (setting [7]), 108%.
With `CCOC(=O)c1ccccc1NC(=O)c1c(O)c2ccccc2n(CC)c1=O`, the GFP response vs DMSO in assay [1] was 95.6% (inactive); in assay [1] (setting [6]) it was 96.9%; in assay [1] (setting [7]), 96.2%; in assay [3], 102% (inactive). In addition, the GFP response relative to DMSO in assay [2] was 101% (inactive); in assay [2] (setting [8]), 102%; in assay [2] (setting [9]), 98.3%. In addition, the GFP response, % of DMSO in assay [4] was 93.7% (inactive); in assay [5], 98.3% (inactive); in assay [5] (setting [6]) it was 99.1%; in assay [5] (setting [7]) it was 97.3%.
